Measurements taken from ChEMBL document CHEMBL1136047, “Discovery of N-[2-[2-[[3-methoxy-4-(5-oxazolyl)phenyl]amino]-5-oxazolyl]phenyl]-N-methyl-4- morpholineacetamide as a novel and potent inhibitor of inosine monophosphate dehydrogenase with excellent in vivo activity” (J Med Chem, 2002).

How the values were obtained:
[1] = biological target: T1, Inosine-5'-monophosphate dehydrogenase 2 (Homo sapiens, UniProt P12268); assay: Inhibition of human inosine-5'-monophosphate dehydrogenase 2
CCRF-CEM = assay: In vitro secondary T-cell (CEM) proliferation assay; format: functional, cell-based; details: Homo sapiens
How it was run: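 Inhibition of CEM T-cell line proliferation. IC50 in μM, reported as the mean of n = 3 determinations.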

[2] = Half-life was evaluated after 10 uM/kg of intra arterial administration; format: ADME, organism-based; details: rat, in vivo
How it was run: (§1)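 Pharmacokinetics measured in rats.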

Rattus norvegicus [3] = assay: Area under the curve was evaluated after 10 uM/kg of intra arterial administration; format: ADME, organism-based; details: in vivo, other; how it was run: as §1
[4] = Bioavailability was evaluated after 20 uM/kg of peroral administration; format: ADME, organism-based; details: rat, in vivo, po, read-out: Bioavailabiility; how it was run: as §1
[5] = Plasma clearance was evaluated after 10 uM/kg of intra arterial administration; format: ADME, organism-based; details: rat; how it was run: as §1
[6] = Cmax was evaluated after 20 umol/kg of peroral administration; format: ADME, organism-based; set-up: dose 20 umol/kg, route oral; details: rat, in vivo, po; how it was run: as §1
[7] = Vss was evaluated after 10 uM/kg of intra arterial administration; format: ADME, organism-based; details: rat, in vivo, read-out: Vss; how it was run: as §1
[8] = Half-life was evaluated after 20 uM/kg of peroral administration; format: ADME, organism-based; details: rat, in vivo, po; how it was run: as §1
Rattus norvegicus [9] = assay: Area under the curve was evaluated after 20 uM/kg of peroral administration; format: ADME, organism-based; details: in vivo, po; how it was run: as §1
[10] = biological target: T1, Inosine-5'-monophosphate dehydrogenase 2; assay: In vitro concentration that causes 50% inhibition of Inosine-5'-monophosphate dehydrogenase 2
How it was run: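 Inhibition of IMPDH type II catalytic activity. IC50 reported as the mean of n = 3 determinations.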

| IC50 [1] | IC50 (CCRF-CEM) | SMILES | further results |
| --- | --- | --- | --- |
| 127 nM | > 10000 nM | CCOC(=O)c1ccccc1-c1cnc(Nc2ccc(-c3cnco3)c(OC)c2)o1 | – |
| 115 nM | 9000 nM | COc1ccc(-c2cnc(Nc3ccc(-c4cnco4)c(OC)c3)o2)cc1 | – |
| 11 nM | 890 nM | COc1cc(Nc2ncc(-c3ccccc3N(C)C(=O)Cn3cccn3)o2)ccc1-c1cnco1 | – |
| 18 nM | 730 nM | COc1cc(Nc2ncc(-c3ccccc3N(C)C(C)=O)o2)ccc1-c1cnco1 | – |
| 30 nM | 1000 nM | COc1cc(Nc2ncc(-c3ccccc3NC(C)=O)o2)ccc1-c1cnco1 | – |
| 70 nM | > 10000 nM | COc1cc(Nc2ncc(-c3cccc(C)c3)o2)ccc1-c1cnco1 | – |
| 104 nM | 8000 nM | CNC(=O)c1ccccc1-c1cnc(Nc2ccc(-c3cnco3)c(OC)c2)o1 | – |
| – | 340 nM | COc1c(C)c2c(c(O)c1C/C=C(\C)CCC(=O)O)C(=O)OC2 [MYCOPHENOLIC ACID] | – |
| 20 nM | 700 nM | COc1cc(Nc2ncc(-c3ccccc3N(C)C(=O)CNC(C)(C)C)o2)ccc1-c1cnco1 | – |
| 13 nM | 650 nM | COc1cc(Nc2ncc(-c3ccccc3N(C)C(=O)Cn3cncn3)o2)ccc1-c1cnco1 | – |
| 85 nM | > 10000 nM | COc1cc(Nc2ncc(-c3ccc(C)cc3)o2)ccc1-c1cnco1 | – |
| 141 nM | 9000 nM | COc1cc(Nc2ncc(-c3ccccc3C(=O)N(C)C)o2)ccc1-c1cnco1 | – |
| 22 nM | 960 nM | CNCC(=O)N(C)c1ccccc1-c1cnc(Nc2ccc(-c3cnco3)c(OC)c2)o1 | – |
| 15 nM | 1000 nM | COc1cc(Nc2ncc(-c3ccccc3N(C)C(=O)CN(C)C)o2)ccc1-c1cnco1 | – |
| 10 nM | 430 nM | COc1cc(NC(=O)Nc2cccc(CNC(=O)O[C@H]3CCOC3)c2)ccc1-c1cnco1 [MERIMEPODIB] | – |
| 17 nM | 940 nM | COc1cc(Nc2ncc(-c3ccccc3N(C)C(=O)CN3CCN(C)CC3)o2)ccc1-c1cnco1 | – |
| 97 nM | > 10000 nM | COc1cccc(-c2cnc(Nc3ccc(-c4cnco4)c(OC)c3)o2)c1 | – |
| 12 nM | – | COc1cc(Nc2ncc(-c3ccccc3N(C)C(=O)CN3CCOCC3)o2)ccc1-c1cnco1 | half-life [2]: 5.9 h; AUC (Rattus norvegicus [3]): 2.37 µM·h; bioavailability [4]: 25%; clearance [5]: 71 mL/min/kg; Cmax [6]: 1500 nM; Vd [7]: 2.1 L/kg; half-life [8]: 2.5 h; AUC (Rattus norvegicus [9]): 1.2 µM·h |
| – | – | COc1cc(Nc2ncc(-c3ccccc3C(=O)O)o2)ccc1-c1cnco1 | inhibition [10]: 11% |
| 23 nM | 7000 nM | COc1cc(Nc2ncc(-c3ccccc3OC)o2)ccc1-c1cnco1 | – |
| 13 nM | 680 nM | COc1cc(Nc2ncc(-c3ccccc3N(C)C(=O)CCN3CCOCC3)o2)ccc1-c1cnco1 | – |
| 27 nM | 9000 nM | COc1cc(Nc2nc(C)c(-c3ccccc3)o2)ccc1-c1cnco1 | – |
| 25 nM | > 10000 nM | COc1cc(Nc2ncc(-c3ccccc3C)o2)ccc1-c1cnco1 | – |
| 86 nM | > 10000 nM | CCc1nc(Nc2ccc(-c3cnco3)c(OC)c2)oc1-c1ccccc1 | – |

| SMILES | IC50 [1] | IC50 (CCRF-CEM) | further results |
| --- | --- | --- | --- |
| COc1cc(Nc2ncc(-c3ccccc3)o2)ccc1-c1cnco1 | 20 nM | 7000 nM | – |
